# Compound activity as filed in PubChem BioAssay.
# The full list was thinned out, with hits kept by preference.
# Hep lipid drop: inhibitors of hepatocyte lipid droplet formation, primary screen, imaging, high-throughput imaging, BODIPY stain; hit rate 0.4% among 240,000; inhibition, % at 6.5 µM; AID 1656, 2009; AML12 mouse hepatocytes, oleate lipid droplets;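 active = lipid droplet intensity inhibited by at least 50%, with more than 500 cells counted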
#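 Assay system: AML12 mouse liver cells | Compound: 6.5 µM single-point dosing | Schedule: Overnight exposure | Technique: Fluorescence imaging, 20x objective, two fields per well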
# pCIP destab: p/CIP-EGFP fusion destabilizers, primary screen, fluorescence, F442A cells; 16 h; hit rate 0.01% among 290,000; decrease of EGFP signal, % at 10 µM; Q05BA5;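 active = EGFP signal decrease of at least 30% at 10 µM or well 3 SD below plate mean, unless failing retest; inactive = the rest, including hits failing retest or dose response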
# MDM2 E3 inh: MDM2-luciferase reporter signal enhancers, primary screen, MDM2 E3 ligase inhibitor project, cell-based, luminescence, 1536-well | E3 ubiquitin-protein ligase Mdm2 (Homo sapiens), Q00987 | cell-based MDM2 ubiquitination luciferase reporter, 2 h; 0 = plate control, 100 = twice control, blank-subtracted | signal enhancement, % at 5 µM | hit rate 0.11% among 210,000 | AID 1230, 2008;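 active = signal enhancement of 30% or more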;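 note: luminescence tracks abundance of the self-degrading MDM2-luciferase fusion protein; higher signal means inhibition of MDM2 E3 ligase activity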
# Target sequence (Q00987 whole entry, looked up, the tested form may be a part): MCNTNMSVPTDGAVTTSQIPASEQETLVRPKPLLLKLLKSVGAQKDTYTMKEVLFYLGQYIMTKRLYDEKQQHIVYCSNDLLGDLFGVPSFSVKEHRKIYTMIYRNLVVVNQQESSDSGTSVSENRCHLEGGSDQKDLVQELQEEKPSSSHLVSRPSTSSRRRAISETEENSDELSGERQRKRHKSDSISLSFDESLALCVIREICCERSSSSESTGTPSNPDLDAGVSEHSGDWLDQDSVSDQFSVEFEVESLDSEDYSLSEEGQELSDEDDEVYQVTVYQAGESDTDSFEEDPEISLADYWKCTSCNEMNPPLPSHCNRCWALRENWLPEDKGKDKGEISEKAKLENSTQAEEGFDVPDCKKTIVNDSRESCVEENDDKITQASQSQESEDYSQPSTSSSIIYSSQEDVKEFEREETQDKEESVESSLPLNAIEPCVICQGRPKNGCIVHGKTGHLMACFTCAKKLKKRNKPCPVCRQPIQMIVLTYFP
#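 test system = mammalian cells stably expressing self-ubiquitinating, self-degrading MDM2 E3–luciferase fusion | quantity = 2000 cells/well | incubation = cell settling 4 h, compound treatment 2 h, both 37 °C | signal = luminescence with SteadyLite reagent, 15 min at room temperature | evaluation = % enhancement relative to plate controls after blank subtraction | benchmarks = plate controls and plate blanks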
# Lipid drop inh: hepatocyte lipid droplet accumulation inhibitors, confirmation, imaging, AML12 mouse hepatocytes, single concentration, high-content; shares compounds with Hep lipid drop; hit rate 65% among 870; inhibition, % at 5.2 µM; BODIPY lipid droplet imaging; droplets induced with 100 µM oleic acid;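 active = inhibition of lipid droplet metric at least 50%, with more than 300 cells in each of four replicates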;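 note: plate controls were DMSO with oleic acid for no effect and 5 µM Triacsin-C for full effect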
# AML12 tox img: AML12 hepatocyte cytotoxicity, counter-screen for hepatic lipid droplet formation project, imaging, DAPI nuclear morphology imaging; shares compounds with Hep lipid drop; AML12 mouse hepatocytes; active compounds read high; cells fed 100 µM oleate overnight; z-score at 5 µM; hit rate 3% among 870; in the data active = z-score above about 6.3;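 note: compound exposure lasted overnight at 37 °C before fixation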
# AML12 tox ATP: AML12 hepatocyte cytotoxicity, confirmation, cytotoxicity control for hepatic lipid droplet formation project, cell-based, single concentration; shares compounds with Hep lipid drop; AML12 mouse hepatocyte viability, ATP luminescence; cells loaded with 100 µM oleic acid; cytotoxicity, % at 50 µM; 530 tested, under 10 active; AID 463219, 2010;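 active = cytotoxicity above 50% in each of four replicates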;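 note: compound exposure lasted overnight at 37 °C before the ATP read; 0% = DMSO-treated cells and 100% = wells with no cells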
# Active calls of the source: *; · = no result given.
SMILES,Hep lipid drop,pCIP destab,MDM2 E3 inh,Lipid drop inh,AML12 tox img,AML12 tox ATP
C/C=C(/C)C(=O)O[C@@H]1c2c(ccc3ccc(=O)oc23)OC(C)(C)[C@@H]1OC(=O)/C(C)=C\C,-59.9,-1.7,·,·,·,·
CC(Nc1ccc2c(c1)OCCO2)C(=O)N1CCc2ccccc21 (centres undefined),3.1,-3.1,-2.9,·,·,·
c1ccc(-c2nc(N3CCOCC3)cc(N3CCOCC3)n2)cc1,67.2*,-12.0,-17.4,91.7*,-0.204,25.0
CCc1nn(CCCC(=O)NCc2ccccc2C)c(=O)c2cc3occc3n12,-17.6,-11.8,·,·,·,·
Cc1nc(NC(=O)C2CC2)sc1C(=O)N(C)C,70.5*,-10.9,-5.1,-16.7,-0.317,·
COc1ccccc1NC(=O)c1cc(S(=O)(=O)N2CCOCC2)ccc1Cl,0.4,-4.6,-15.0,·,·,·
COc1ccc(Cl)cc1NC(=S)N1CCCC1,-6.8,-13.5,-9.1,·,·,·
COc1ccc(CCNC(=O)c2coc(=O)c(Br)c2)cc1,·,0.4,·,·,·,·
COc1ccc2c(c1)c(CC(=O)Nc1ccc(C)cc1)c(C)n2C(=O)c1ccc(Cl)cc1,80.2*,-0.9,2.8,106.1*,0.0509,29.9
COc1ccc(C(C(=O)NC(C)(C)C)N(CC2CCCO2)C(=O)CCC(=O)Nc2cc(C)on2)cc1 (centres undefined),57.9*,-1.2,-13.7,90.0*,-0.949,-0.5
COc1ccc(N=C2C(=Nc3ccc(OC)cc3)N(c3ccc(OC)cc3)C(=S)N2c2ccccc2)cc1,41.4,1.5,-15.8,·,·,·
CCOC(=O)c1c(C)nc2sc3c(c2c1-c1ccc(OC)cc1)NC(c1ccccc1)NC3=O (centres undefined),·,-24.5,-6.4,·,·,·
CC(C)COc1cccc(-c2cc(C(=O)Nc3ccon3)c3ccccc3n2)c1,50.4*,7.9,·,80.5*,0.0251,-9.8
CCOC(=O)C1=C(C)n2c(s/c(=C3\C(=O)Nc4ccccc43)c2=O)=NC1c1ccc(OC)cc1 (centres undefined),79.7*,-9.7,-8.5,24.0,-0.279,·
Cc1ccc(C(=O)Nc2cccc(S(=O)(=O)N3CCOCC3)c2)cc1[N+](=O)[O-],-3.5,-3.4,-3.4,·,·,·
O=S(=O)(c1ccc(Cl)cc1)N1CCC(N2CCOCC2)CC1,10.9,-9.4,-5.6,·,·,·
C[C@]12CC(O)C3C(CCC4=CC(=O)CC[C@@]43C)C1CCC2c1csc(-c2ccccc2)n1 (some centres undefined),10.3,-2.3,·,·,·,·
COc1ccc(CCNC(=O)CCOc2cc(C)ccc2C)cc1OC,67.6*,-7.7,·,90.8*,-0.0917,12.2
CCN(CC)C(=O)CC(c1cc(OC)c(OC)c(OC)c1)c1c(OC)cc(OC)c2ccc(=O)oc12 (centres undefined),16.1,-1.5,9.4,·,·,·
COc1ccc2c(c1)-c1c(ssc1=S)C(C)(C)N2S(=O)(=O)c1ccc(C)cc1,50.8*,-11.0,-22.2,60.7,1.33,·
Cc1cc(N2CCN(C)CC2)n2nc(-c3ccc(Cl)cc3)nc2n1,61.1*,-4.2,·,21.6,-0.265,·
CCOC(=O)c1ccc(-c2c(-c3ccc4c(c3)OCO4)noc2C)cc1F,·,-3.1,·,·,·,·
COCCCn1c(SCC(=O)Nc2ccc(NC(=O)c3ccco3)c(OC)c2)nc2ccccc2c1=O,103.6*,-11.3,6.2,103.6*,-0.467,7.2
O=C(O)c1ccc(-n2nc(C(F)(F)F)cc2-c2cccs2)cc1,15.3,-11.2,·,·,·,·
O=C(/C(Cl)=C/Nc1ccc(Br)cn1)C(F)(F)F,4.4,-22.5,-1.4,·,·,·
SMILES,Hep lipid drop,pCIP destab,MDM2 E3 inh,Lipid drop inh,AML12 tox img,AML12 tox ATP
Cc1oc2c(cc(NS(=O)(=O)c3ccc(C(C)C)cc3)c3ccccc32)c1C(=O)O,6.1,1.0,·,·,·,·
COc1ccc2c(c1)c(CC(=O)Nc1cccc(S(N)(=O)=O)c1)c(C)n2C(=O)c1ccc(Cl)cc1,6.8,-9.2,·,·,·,·
Cc1cccc(NC(=O)Cn2cc(C(=O)C3CC3)c3ccccc32)c1,51.0*,-3.6,·,93.3*,-0.11,19.8
CC(=O)CSc1nc2ccc(Nc3nc(N4CCOCC4)nc(N4CCOCC4)n3)cc2s1,-12.4,-14.1,-15.9,·,·,·
COC(=O)C1=C(C)N=c2s/c(=C3\C(=O)Nc4ccccc43)c(=O)n2C1c1ccccc1 (centres undefined),59.9*,-15.4,-10.9,55.5*,-0.523,68.6*
CC(C)(C)NC(=O)CSc1nc2ccc(Nc3nc(N4CCOCC4)nc(N4CCOCC4)n3)cc2s1,53.1*,-7.9,-4.9,89.0*,0.588,-2.1
COCCNC(=S)N1CCc2cc(OC)c(OC)cc2C1COc1cc(C)cc(C)c1 (centres undefined),61.6*,-3.1,-8.0,90.3*,0.581,-1.7
O=C(Nc1ccc(Cl)cc1)C1CCN(C(=O)NC2CCCCC2)CC1,·,-0.7,-1.7,·,·,·
Cc1cccc(CN2CCC(n3nccc3NC(=O)CCCc3ccccc3)CC2)n1,0.0,-0.1,·,·,·,·
Nc1nc(-c2ccccc2)c(N=Nc2ccccc2Cl)s1,104.0*,12.6,7.8,114.2*,-0.574,32.2
COc1ccc(CCN(C)C(=O)CNC(=O)Cc2cccc3ccccc23)cc1OC,13.1,-22.3,·,·,·,·
Cc1ccc(NC(=O)Cn2cc(C(=O)C3CC3)c3ccccc32)cc1,46.3,14.6,·,·,·,·
Cc1ccc(S(=O)(=O)N2c3ccccc3-c3c(ssc3=S)C2(C)C)cc1,34.4,2.4,5.2,·,·,·
O=C(NC1CC1)c1cc2c(F)cccc2s1,-2.3,-3.5,-5.6,·,·,·
CCc1ccc(NC(=O)CCC(=O)N2CCSc3ccccc32)cc1,-5.8,-9.2,·,·,·,·
CCc1cccc(NS(=O)(=O)c2ccc3c(c2)N(C)CCO3)c1,-10.4,-11.3,·,·,·,·
CC(=O)Nc1sc(N)nc1-c1ccccc1,·,1.2,-13.2,·,·,·
Cc1nc(-c2ccncc2)sc1C(=O)Nc1ccc(Br)cc1,12.9,3.5,-3.1,·,·,·
CCOc1ccc(C(=O)OCC(=O)Nc2cc(C)on2)cc1OCC,80.3*,-17.7,1.6,106.0*,-0.178,11.2
CCc1ccc(NC(=O)C(C)OC(=O)C2CCC(=O)N2)cc1 (centres undefined),-7.3,12.1,-34.0,·,·,·
Cc1cc(C)n2nc(C(=O)N/N=C/c3ccccc3Cl)nc2n1,0.6,-19.4,16.8,·,·,·
COc1ccc(-c2cc(-c3ccccc3)nc(SCC(=O)Nc3ncc(C)s3)c2C#N)cc1,26.5,-19.8,5.5,·,·,·
CCc1nn2c(N3CCOCC3)cc(C)nc2c1-c1ccc(F)cc1,88.3*,-5.3,8.7,110.2*,0.764,2.2
